Bioassay records deposited in PubChem by several laboratories.
Ba/F3 V617F tox: reduce viability of Ba/F3 cells dependent on JAK2V617F; Ba/F3 EpoR-JAK2V617F viability, ATP luminescence; inhibition, % at 5.6 µM; 1.1% of 220,000 active;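 active = inhibition above the campaign mean plus 3 SD over all tested compounds, cut at about 24% in these data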;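 also: cytokine-independent growth of Ba/F3 cells driven by EpoR plus mutant JAK2; 0% = DMSO-treated cells and 100% = JAK inhibitor I control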
BaF3 parental: parental Ba/F3 viability inhibition as JAK2V617F counter-screen; 1.1% of 220,000 active; CellTiter-Glo ATP luminescence; inhibition, % at 5.6 µM;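 active = inhibition above a per-campaign cutoff, the mean inhibition of all tested compounds plus 3 SD, cut at about 27% in these data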;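 also: 0% = DMSO wells and 100% = JAK Inhibitor I control wells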
MT stabilize HCS: microtubule stabilization, imaging screen; 0.83% of 200,000 active; HeLa tubulin immunostaining HCS, 24 h; share of cells brighter than vehicle mean+2SD; AID 2205; % tubulin-high responders, % at 10 µM;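 active = plate Z-score above 3 for both tubulin-high and condensed-nucleus cell shares, with cell loss under 80%, at 10 µM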;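 also: anti alpha tubulin signal scored within the nucleus-defined area of each cell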
IEC-6 tox-1: kills IEC-6 intestinal cells in KLF5 counter-screen; IEC-6 cytotoxicity, luminescence viability; inhibition, % at 5 µM; 0.78% of 290,000 active; AID 1825;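 also: 0% = plate median of test compound wells and 100% = cytotoxic reference compound wells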
bCat nuc transl: alters nuclear translocation of beta-catenin in HeLa cells | immunofluorescence imaging | nuclear translocation activity, % at 5 µM | 0.3% of 190,000 active | AID 1665;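 active = nuclear translocation activity above 50% at 5 µM, with a well cell count of 50 or more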;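 also: per-cell ratio of nuclear to cytoplasmic median beta-catenin stain intensity; plate controls were DMSO negative control for no effect and GSK-3 inhibitor IX positive control for full effect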
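Test system: human HeLa cells, endogenous beta-catenin. Times: 24 h compound exposure, 37°C. Measured by: beta-catenin immunofluorescence imaging with DAPI.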
KLF5 inh: inhibitors of KLF5 expression | inhibition, % at 5 µM | 0.23% of 290,000 active | DLD-1 KLF5 promoter-luciferase reporter, luminescence;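 active = inhibition above a per-plate limit of that plate's mean compound inhibition plus 3 SD, cut at about 60% in these data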;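 also: 0% = DMSO wells and 100% = LY294002 at 200 µM; higher means less KLF5 promoter-driven luciferase light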
KLF5 confirm: KLF5 inhibition, confirmation assay. shares compounds with KLF5 inh. DLD-1 KLF5 promoter firefly luciferase reporter, luminescence. inhibition, % at 4 µM. 79% of 610 active. AID 1834;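 active = inhibition above a set limit taken from the earlier primary screen, cut at about 63% in these data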;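 also: 0% = DMSO wells and 100% = LY294002 at 200 µM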
IEC-6 tox-2: kills rat IEC-6 cells in KLF5 counter-screen; AID 1905; 56% of 610 active; inhibition, % at 4 µM; IEC-6 rat intestinal cells, viability luminescence; shares compounds with KLF5 inh; in the data active = inhibition above about 23%;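 also: cells exposed to compounds for 48 hours before viability read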
IEC-6 tox confirm: confirmation of cytotoxic compounds in rat IEC-6 intestinal epithelial cells. shares compounds with IEC-6 tox-1. IEC-6 rat intestinal epithelial viability, luminescence. inhibition, % at 5 µM. 63% of 1,900 active. AID 1907;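 also: 0% = vehicle and 100% = reference cytotoxic drug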
* = called active by the depositor; · = no result given. This is a sample that favours compounds with a hit; in the whole collection about 2.1% have one here. Rule as the data show it, unless noted: active = inhibition above about 22%; inactive = the rest.

SMILES	Ba/F3 V617F tox	BaF3 parental	MT stabilize HCS	IEC-6 tox-1	bCat nuc transl	KLF5 inh	KLF5 confirm	IEC-6 tox-2	IEC-6 tox confirm
O=C(Nc1ccc(Cl)cn1)c1cccc2c(Br)cccc12	·	·	·	82*	·	62*	-10	14	14
COc1cc(C2c3cc4c(cc3C(OC3OC5COC(c6cccs6)OC5C(O)C3O)C3COC(=O)C23)OCO4)cc(OC)c1O (configuration not stated)	98*	102*	·	93*	-1	41	·	·	74*
Cc1nc(N)nc(N)c1/C=C/C(C)(C)c1ccc(Cl)cc1	98*	103*	6	86*	-5	83*	84*	76*	77*
Cc1ccccc1-c1cc2c(nn1)-c1ccccc1C2=O	91*	88*	2	102*	3	102*	-80	13	41*
CCN(CC)c1ccc(NC(=O)c2cc(OC)cc(OC)c2)c(C)c1	78*	78*	11	78*	·	75*	79*	60*	60*
CCOc1ccc(C2=Nn3c(nnc3-c3ccccc3OC)SC2)cc1	96*	93*	19*	96*	46	82*	94*	84*	83*
COc1cccc(/C=C/C(=O)N2CCN(S(=O)(=O)c3ccccc3)CC2)c1OC	1	-9	·	2	2	-35	·	·	·
Cc1ccc2oc(-c3cccc(NC(=S)NC(=O)c4cccs4)c3)nc2c1	3	10	6	-3	2	-34	·	·	·
CCN1CCN(S(=O)(=O)c2ccc(C(=O)Nc3sc4c(c3C(N)=O)CCN(CC)C4)cc2)CC1	·	·	·	-1	·	-5	·	·	·
CC(=O)NNC(=O)c1[nH]c2ccc(Cl)cc2c1-c1ccccc1	-1	-1	·	-4	2	-8	·	·	·
O=C(Nc1ccc2oc(-c3ccncc3)nc2c1)c1ccc([N+](=O)[O-])o1	·	·	·	95*	·	-17	·	·	17
O=C(Nc1ccccc1[N+](=O)[O-])c1cncc(Br)c1	-1	7	1	-1	2	-3	·	·	·
CCCSc1ccc2nc(NC(=O)OC)[nH]c2c1	78*	76*	20*	80*	·	76*	48	61*	56*
CSc1cccc(NS(=O)(=O)c2ccc3c(c2)NC(=O)C(C)C(=O)N3)c1 (configuration not stated)	·	·	·	1	·	-16	·	·	·
Cc1cccc(N2CCN(C(=O)c3ccc(CS(=O)(=O)c4ccccc4C)o3)CC2C)c1 (configuration not stated)	75*	77*	19*	76*	109*	89*	75*	53*	48*
CC(=O)NNC(=S)Nc1cc(S(=O)(=O)N(C)C)ccc1C	3	4	1	0	2	-9	·	·	·
CSc1nc(=S)c2[nH]c(=S)[nH]c2[nH]1	-4	3	·	-4	-4	-16	·	·	·
Cc1nc(NCc2ccco2)c2c3c(sc2n1)CCC3	0	2	4	6	1	-31	·	·	·
Cc1cccc(-c2nnn(C/C(N)=N/O)n2)c1	-3	0	2	-3	0	-28	·	·	·
COc1ccc(/C=C/C(=O)c2cc(F)ccc2OC(=O)c2ccccc2OC)cc1OC	3	10	4	52*	9	70*	84*	40*	41*
CC/C(=N/N=C(\CC)c1ccccc1)c1ccccc1	2	8	2	3	-2	-9	·	·	·
COc1ccc(C(=O)N/N=C/c2cc(Br)ccc2O)cc1OC	16	0	·	4	0	68*	92*	-3	·
O=c1cc(-c2cccc(F)c2)[nH]c2ccccc12	78*	78*	9	86*	·	75*	85*	60*	57*
N#CC1=C(N)Oc2cc(O)ccc2C1c1cccnc1 (configuration not stated)	-4	3	2	-4	-4	-12	·	·	·
